In ChEMBL document CHEMBL2417369, “Synthesis and evaluation of heteroaryl substituted diazaspirocycles as scaffolds to probe the ATP-binding site of protein kinases” (Bioorg Med Chem, 2013) one finds inhibition data, which are given here for eight molecules.

Experiment [1] concerns the target T1, Aurora kinase A (Homo sapiens) (UniProt O14965).
T1 sequence (whole entry): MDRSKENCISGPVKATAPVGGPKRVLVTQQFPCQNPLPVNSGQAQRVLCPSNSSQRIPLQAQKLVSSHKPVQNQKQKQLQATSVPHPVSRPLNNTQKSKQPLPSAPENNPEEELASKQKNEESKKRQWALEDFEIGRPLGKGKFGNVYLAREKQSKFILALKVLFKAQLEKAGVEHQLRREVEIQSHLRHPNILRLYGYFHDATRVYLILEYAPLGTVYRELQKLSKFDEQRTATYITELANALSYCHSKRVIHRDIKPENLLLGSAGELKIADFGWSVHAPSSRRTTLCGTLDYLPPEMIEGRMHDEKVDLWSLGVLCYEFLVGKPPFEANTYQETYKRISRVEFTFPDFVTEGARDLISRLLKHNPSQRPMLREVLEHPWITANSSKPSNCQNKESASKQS
Nature of the experiment: Inhibition of AURA (unknown origin) at 30 uM by microfluidic mobility shift assay relative to control. In short, it runs like this: (§1)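 Single-point screen in a 24-enzyme kinase panel using a microfluidic assay. Each compound was tested at […] with ATP at roughly the Km for each enzyme. The pan-AGC inhibitor H-89 served as an internal control on every plate.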

Experiment [2] has as its target Ribosomal protein S6 kinase alpha-5 (Homo sapiens, UniProt O75582). The experiment is described as follows: Inhibition of MSK1 (unknown origin) at 30 uM by microfluidic mobility shift assay relative to control. In short, it runs like this: as §1
In experiment [3] the target is Insulin receptor (Homo sapiens) (UniProt P06213). Nature of the experiment: Inhibition of INSR (unknown origin) at 30 uM by microfluidic mobility shift assay relative to control. In short, it runs like this: as §1
In experiment [4] the target is T2, Serine/threonine-protein kinase D2 (Homo sapiens) (UniProt Q9BZL6).
T2 sequence (whole entry): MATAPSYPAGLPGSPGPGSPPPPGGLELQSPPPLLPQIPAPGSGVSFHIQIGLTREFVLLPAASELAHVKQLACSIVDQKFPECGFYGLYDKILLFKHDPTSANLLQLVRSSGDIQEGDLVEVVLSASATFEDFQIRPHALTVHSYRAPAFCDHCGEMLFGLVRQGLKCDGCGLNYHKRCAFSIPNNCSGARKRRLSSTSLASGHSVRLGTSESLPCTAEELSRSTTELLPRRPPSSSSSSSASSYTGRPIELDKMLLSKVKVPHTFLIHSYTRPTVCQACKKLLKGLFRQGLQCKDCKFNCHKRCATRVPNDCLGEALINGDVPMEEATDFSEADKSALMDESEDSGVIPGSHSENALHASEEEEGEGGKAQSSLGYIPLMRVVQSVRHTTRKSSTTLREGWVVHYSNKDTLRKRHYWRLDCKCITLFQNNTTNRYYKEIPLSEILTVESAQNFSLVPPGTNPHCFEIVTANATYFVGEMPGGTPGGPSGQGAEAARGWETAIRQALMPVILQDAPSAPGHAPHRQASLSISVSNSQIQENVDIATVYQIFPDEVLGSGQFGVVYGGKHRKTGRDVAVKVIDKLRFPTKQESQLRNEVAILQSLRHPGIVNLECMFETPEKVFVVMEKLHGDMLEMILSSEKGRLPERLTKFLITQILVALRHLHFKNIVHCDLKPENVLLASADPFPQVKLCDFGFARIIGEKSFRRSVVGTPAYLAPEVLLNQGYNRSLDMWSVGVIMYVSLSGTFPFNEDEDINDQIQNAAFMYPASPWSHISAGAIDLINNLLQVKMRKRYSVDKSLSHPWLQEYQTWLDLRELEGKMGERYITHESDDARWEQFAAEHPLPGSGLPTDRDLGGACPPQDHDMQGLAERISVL
The experiment is described as follows: Inhibition of PKD2 (unknown origin) at 30 uM by microfluidic mobility shift assay relative to control. In short, it runs like this: as §1

The target in experiment [5] is Serine/threonine-protein kinase Chk2 (Homo sapiens, UniProt O96017). The experiment is described as follows: Inhibition of CHK2 (unknown origin) at 30 uM by microfluidic mobility shift assay relative to control. In short, it runs like this:
as §1

For the next experiment, the species on record is Homo sapiens. The experiment is described as follows: Inhibition of PKA (unknown origin) at 30 uM by microfluidic mobility shift assay relative to control. In short, it runs like this:
as §1

Experiment [6] concerns the target Tyrosine-protein kinase ABL1 (Homo sapiens, UniProt P00519). The experiment is described as follows: Inhibition of ABL (unknown origin) at 30 uM by microfluidic mobility shift assay relative to control. In short, it runs like this: as §1
The target in experiment [7] is Mitogen-activated protein kinase 14 (Homo sapiens) (UniProt Q16539). The experiment is described as follows: Inhibition of p38alpha (unknown origin) at 30 uM by microfluidic mobility shift assay relative to control. In short, it runs like this: as §1
Experiment [8] has as its target T3, Serine/threonine-protein kinase Chk1 (Homo sapiens) (UniProt O14757).
T3 sequence (whole entry): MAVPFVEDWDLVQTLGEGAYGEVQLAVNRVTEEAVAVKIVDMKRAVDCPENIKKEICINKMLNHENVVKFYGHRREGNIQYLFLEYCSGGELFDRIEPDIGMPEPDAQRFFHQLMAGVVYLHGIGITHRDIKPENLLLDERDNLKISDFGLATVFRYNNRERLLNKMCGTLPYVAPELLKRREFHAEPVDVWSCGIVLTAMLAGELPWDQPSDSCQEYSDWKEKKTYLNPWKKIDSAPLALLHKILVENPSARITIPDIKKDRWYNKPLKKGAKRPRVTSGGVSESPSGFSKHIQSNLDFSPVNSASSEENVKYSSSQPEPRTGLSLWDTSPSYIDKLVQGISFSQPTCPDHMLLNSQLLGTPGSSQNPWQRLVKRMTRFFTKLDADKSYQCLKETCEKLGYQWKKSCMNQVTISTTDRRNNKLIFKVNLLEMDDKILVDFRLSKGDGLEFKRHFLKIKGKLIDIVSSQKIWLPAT
Nature of the experiment: Inhibition of CHK1 (unknown origin) at 30 uM by microfluidic mobility shift assay relative to control. A digest of the protocol: as §1

Experiment [9] concerns the target Glycogen synthase kinase-3 beta (Homo sapiens, UniProt P49841). Nature of the experiment: Inhibition of GSK3beta (unknown origin) at 30 uM by microfluidic mobility shift assay relative to control. A digest of the protocol:
as §1

The target in experiment [10] is MAP kinase-activated protein kinase 2 (Homo sapiens) (UniProt P49137). The experiment is described as follows: Inhibition of MK2 (unknown origin) at 30 uM by microfluidic mobility shift assay relative to control. In short, it runs like this:
as §1

For experiment [11], the target named is Tyrosine-protein kinase Lck (Homo sapiens, UniProt P06239). The experiment is described as follows: Inhibition of LCK (unknown origin) at 30 uM by microfluidic mobility shift assay relative to control. In short, it runs like this: as §1
The target of experiment [12] is Mitogen-activated protein kinase 3 (Homo sapiens, UniProt P27361). Nature of the experiment: Inhibition of ERK1 (unknown origin) at 30 uM by microfluidic mobility shift assay relative to control. A digest of the protocol:
as §1

The target of experiment [13] is Tyrosine-protein kinase Lyn (Homo sapiens, UniProt P07948). Nature of the experiment: Inhibition of LYN (unknown origin) at 30 uM by microfluidic mobility shift assay relative to control. In short, it runs like this:
as §1

Experiment [14] addresses RAC-alpha serine/threonine-protein kinase (Homo sapiens, UniProt P31749). The experiment is described as follows: Inhibition of AKT1 (unknown origin) at 30 uM by microfluidic mobility shift assay relative to control. In short, it runs like this: as §1
Experiment [15] deals with Mitogen-activated protein kinase 1 (Homo sapiens, UniProt P28482). The experiment is described as follows: Inhibition of ERK2 (unknown origin) at 30 uM by microfluidic mobility shift assay relative to control. A digest of the protocol:
as §1

MAP kinase-activated protein kinase 2 (Homo sapiens), sequence (P49137 whole entry, looked up): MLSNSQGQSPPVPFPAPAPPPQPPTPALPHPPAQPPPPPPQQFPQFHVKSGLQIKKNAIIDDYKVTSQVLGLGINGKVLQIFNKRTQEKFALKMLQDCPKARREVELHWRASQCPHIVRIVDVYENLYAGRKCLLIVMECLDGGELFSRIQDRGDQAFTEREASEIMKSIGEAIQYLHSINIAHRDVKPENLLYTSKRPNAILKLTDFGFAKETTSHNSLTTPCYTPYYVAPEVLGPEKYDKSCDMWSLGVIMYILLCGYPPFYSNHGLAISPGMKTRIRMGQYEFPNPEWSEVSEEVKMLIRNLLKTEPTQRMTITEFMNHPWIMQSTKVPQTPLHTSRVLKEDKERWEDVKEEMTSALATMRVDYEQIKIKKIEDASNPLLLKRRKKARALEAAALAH
Ribosomal protein S6 kinase alpha-5, sequence (O75582 whole entry, looked up): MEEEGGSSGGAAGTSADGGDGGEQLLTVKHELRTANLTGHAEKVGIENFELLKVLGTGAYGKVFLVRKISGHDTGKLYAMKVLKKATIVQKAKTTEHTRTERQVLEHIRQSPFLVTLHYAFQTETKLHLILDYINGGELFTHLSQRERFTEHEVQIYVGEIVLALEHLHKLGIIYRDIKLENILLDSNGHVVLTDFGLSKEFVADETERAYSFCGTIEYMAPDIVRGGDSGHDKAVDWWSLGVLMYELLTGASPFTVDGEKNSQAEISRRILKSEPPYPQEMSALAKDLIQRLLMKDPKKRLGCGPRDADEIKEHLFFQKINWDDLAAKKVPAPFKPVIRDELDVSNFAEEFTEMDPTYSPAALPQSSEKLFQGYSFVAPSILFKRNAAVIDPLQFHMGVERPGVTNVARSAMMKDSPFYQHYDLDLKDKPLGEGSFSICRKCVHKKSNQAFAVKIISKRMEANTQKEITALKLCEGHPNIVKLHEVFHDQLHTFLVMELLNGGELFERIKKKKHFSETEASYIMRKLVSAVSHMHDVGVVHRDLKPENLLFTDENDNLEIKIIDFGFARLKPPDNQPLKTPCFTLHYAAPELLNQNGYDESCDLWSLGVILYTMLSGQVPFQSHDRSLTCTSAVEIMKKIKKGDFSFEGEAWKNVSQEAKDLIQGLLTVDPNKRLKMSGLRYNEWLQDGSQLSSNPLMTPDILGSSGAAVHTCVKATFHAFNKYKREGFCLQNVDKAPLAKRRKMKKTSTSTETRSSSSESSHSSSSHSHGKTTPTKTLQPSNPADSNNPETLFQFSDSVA
Tyrosine-protein kinase ABL1, sequence (P00519 whole entry): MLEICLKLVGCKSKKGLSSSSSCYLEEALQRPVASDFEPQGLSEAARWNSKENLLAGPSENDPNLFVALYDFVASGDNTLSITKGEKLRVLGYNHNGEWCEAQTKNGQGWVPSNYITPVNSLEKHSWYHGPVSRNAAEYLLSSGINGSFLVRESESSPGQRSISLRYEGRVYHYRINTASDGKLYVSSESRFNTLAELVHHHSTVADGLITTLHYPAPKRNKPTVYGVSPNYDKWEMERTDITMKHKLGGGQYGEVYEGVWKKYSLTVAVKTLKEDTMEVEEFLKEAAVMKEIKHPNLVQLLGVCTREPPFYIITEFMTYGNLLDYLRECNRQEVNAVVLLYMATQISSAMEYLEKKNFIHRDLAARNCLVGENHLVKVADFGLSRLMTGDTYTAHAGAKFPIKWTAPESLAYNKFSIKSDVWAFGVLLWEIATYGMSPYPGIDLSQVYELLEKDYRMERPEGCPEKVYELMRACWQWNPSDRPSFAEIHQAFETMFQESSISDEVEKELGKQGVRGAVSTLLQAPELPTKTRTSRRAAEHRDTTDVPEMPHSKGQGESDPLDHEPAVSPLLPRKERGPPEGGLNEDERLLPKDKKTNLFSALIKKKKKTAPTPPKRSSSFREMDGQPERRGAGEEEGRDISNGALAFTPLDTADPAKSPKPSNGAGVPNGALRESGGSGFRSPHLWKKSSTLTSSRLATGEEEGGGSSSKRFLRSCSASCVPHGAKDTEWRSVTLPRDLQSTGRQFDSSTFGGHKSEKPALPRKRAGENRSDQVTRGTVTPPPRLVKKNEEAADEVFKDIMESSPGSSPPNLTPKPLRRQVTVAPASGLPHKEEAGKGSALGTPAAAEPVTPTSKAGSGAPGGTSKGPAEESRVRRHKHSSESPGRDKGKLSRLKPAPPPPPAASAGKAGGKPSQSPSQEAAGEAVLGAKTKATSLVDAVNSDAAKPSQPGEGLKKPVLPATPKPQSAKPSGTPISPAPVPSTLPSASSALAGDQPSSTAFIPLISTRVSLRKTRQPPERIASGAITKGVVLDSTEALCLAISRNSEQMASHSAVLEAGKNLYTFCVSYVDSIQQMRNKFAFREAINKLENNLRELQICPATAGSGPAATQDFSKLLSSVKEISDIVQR
RAC-alpha serine/threonine-protein kinase, sequence (P31749 whole entry): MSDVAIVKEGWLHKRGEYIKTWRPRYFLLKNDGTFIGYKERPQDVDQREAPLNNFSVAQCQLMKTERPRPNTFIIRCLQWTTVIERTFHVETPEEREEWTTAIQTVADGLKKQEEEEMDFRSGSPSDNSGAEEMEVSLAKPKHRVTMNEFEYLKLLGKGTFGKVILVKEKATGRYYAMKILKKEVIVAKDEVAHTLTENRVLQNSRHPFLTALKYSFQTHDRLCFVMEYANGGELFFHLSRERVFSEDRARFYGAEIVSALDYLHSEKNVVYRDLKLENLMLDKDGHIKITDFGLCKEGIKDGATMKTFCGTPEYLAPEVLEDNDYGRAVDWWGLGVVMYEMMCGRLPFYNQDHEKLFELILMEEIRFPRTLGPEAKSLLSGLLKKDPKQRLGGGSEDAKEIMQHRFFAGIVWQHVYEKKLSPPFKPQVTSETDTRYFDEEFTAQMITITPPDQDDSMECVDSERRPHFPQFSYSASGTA
Tyrosine-protein kinase Lck, sequence (P06239 2-509 limits assumed): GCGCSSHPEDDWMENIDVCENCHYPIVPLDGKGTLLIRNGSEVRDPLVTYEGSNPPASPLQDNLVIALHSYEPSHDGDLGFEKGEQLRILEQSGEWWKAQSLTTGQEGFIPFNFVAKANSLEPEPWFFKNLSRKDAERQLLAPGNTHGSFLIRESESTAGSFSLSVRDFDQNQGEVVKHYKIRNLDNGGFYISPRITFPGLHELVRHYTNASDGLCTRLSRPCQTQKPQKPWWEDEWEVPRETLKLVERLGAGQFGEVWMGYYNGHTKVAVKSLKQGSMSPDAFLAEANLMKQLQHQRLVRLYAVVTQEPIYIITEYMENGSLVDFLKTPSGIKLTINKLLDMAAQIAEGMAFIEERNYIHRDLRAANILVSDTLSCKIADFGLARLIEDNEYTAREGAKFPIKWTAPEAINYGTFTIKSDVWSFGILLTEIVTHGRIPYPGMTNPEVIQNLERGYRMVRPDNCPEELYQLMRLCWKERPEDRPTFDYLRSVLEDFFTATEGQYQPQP
Mitogen-activated protein kinase 1, sequence (P28482 whole entry): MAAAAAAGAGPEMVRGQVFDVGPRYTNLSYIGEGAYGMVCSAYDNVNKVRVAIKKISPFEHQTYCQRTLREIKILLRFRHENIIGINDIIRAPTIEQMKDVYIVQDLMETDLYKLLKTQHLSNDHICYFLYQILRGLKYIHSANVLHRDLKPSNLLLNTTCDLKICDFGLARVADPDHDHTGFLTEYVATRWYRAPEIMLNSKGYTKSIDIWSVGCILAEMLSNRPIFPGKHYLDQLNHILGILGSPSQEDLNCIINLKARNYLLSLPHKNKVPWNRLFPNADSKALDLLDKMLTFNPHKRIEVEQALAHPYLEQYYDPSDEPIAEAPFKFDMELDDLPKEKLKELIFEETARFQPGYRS
Mitogen-activated protein kinase 3, sequence (P27361 whole entry): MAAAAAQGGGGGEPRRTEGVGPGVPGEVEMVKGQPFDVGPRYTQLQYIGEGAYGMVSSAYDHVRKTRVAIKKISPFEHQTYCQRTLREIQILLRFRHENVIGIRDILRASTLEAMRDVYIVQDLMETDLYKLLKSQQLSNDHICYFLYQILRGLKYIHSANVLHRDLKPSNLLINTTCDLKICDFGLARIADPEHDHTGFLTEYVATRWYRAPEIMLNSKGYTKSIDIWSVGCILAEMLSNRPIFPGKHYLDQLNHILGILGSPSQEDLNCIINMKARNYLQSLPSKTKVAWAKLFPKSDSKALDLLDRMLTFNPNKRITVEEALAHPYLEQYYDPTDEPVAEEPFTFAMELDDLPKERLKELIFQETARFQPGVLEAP
Mitogen-activated protein kinase 14 (Homo sapiens), sequence (Q16539 whole entry): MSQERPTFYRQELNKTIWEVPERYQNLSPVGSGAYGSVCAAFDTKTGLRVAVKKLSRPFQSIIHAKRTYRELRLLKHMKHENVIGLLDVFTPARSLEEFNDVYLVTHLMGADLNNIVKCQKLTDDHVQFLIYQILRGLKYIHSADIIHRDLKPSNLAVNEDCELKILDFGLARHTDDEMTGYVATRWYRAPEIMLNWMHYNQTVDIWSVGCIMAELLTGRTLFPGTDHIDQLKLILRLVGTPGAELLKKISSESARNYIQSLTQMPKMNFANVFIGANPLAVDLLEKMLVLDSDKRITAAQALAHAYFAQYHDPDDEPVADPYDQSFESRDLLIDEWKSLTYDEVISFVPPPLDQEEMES
Serine/threonine-protein kinase Chk2, sequence (O96017 whole entry): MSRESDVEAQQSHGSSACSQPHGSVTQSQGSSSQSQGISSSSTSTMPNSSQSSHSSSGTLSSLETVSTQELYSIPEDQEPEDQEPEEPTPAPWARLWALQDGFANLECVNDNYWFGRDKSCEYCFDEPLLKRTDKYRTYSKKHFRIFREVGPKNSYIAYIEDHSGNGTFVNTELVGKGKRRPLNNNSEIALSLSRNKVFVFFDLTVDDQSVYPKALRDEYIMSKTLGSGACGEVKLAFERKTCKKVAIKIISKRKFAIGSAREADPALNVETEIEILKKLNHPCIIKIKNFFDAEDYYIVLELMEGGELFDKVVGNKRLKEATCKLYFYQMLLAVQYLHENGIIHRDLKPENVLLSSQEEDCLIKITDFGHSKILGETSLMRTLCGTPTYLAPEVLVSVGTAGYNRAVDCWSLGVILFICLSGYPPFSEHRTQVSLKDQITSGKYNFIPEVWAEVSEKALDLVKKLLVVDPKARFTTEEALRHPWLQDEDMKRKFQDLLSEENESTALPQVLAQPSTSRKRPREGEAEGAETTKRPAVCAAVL

Take `NC1(Cc2ccccc2)CCN(S(=O)(=O)c2cccc3cnccc23)CC1`: the inhibition worked out at 43% in experiment [1]; 58% in experiment [2]; 4% in experiment [3]; 16% in [4]; 8% in [5]; 80% in the experiment listed under Homo sapiens. The inhibition stood at 7% in experiment [6]; 10% in experiment [7]; 4% in [8]; 19% in experiment [9]; 0% in [10]; 15% in experiment [11]. In addition, the inhibition in [12] came out at 10%; in [13], 10%; in experiment [14] it was 15%; in experiment [15], 17%.

On to `c1nc(N2CCC3(CCCCN3)CC2)c2nc[nH]c2n1`, for which the inhibition in experiment [1] came to 81%; in [2], 88%; in [3], 4%; in experiment [4] it was 42%; in [5], 58%; in the experiment filed under Homo sapiens it was 98%. Further, the inhibition in experiment [6] is 33%; in experiment [7], 3%; in experiment [8], 85%; in [9], 28%; in experiment [10] it was 24%; in experiment [11], 25%. For the same molecule, the inhibition was found to be 46% in experiment [12], 52% in [13], 87% in experiment [14] and 50% in experiment [15].

On to `O=S(=O)(c1cccc2cnccc12)N1CCC2(CCCCN2)CC1`, for which the inhibition in [1] worked out at 71%; in [2] it was 76%; in experiment [3] it was 3%; in [4], 24%; in experiment [5] it was 26%; in the experiment listed under Homo sapiens, 89%. The inhibition in experiment [6] turned out to be 12%; in experiment [7] it was 7%; in [8], 0%; in [9], 28%; in experiment [10], 14%; in [11], 15%. Also, the inhibition in [12] was 0%; in experiment [13] it was 18%; in experiment [14] it was 27%; in experiment [15], 9%.

In the case of `NC1(Cc2ccccc2)CCN(c2ncnc3[nH]cnc23)CC1`, the inhibition came to 96% in experiment [1]; 73% in experiment [2]; 0% in experiment [3]; 53% in [4]; 74% in [5]; 96% in the experiment filed under Homo sapiens. Moreover, the inhibition turned out to be 45% in experiment [6]; 11% in [7]; 62% in experiment [8]; 53% in [9]; 23% in [10]; 71% in experiment [11]. The inhibition in [12] was 41%; in [13] it was 72%; in experiment [14], 93%; in experiment [15] it was 67%.

Regarding `CNC(=O)C1CCC2(CCN(c3ncnc4[nH]cnc34)CC2)NC1` (racemic), the inhibition came out at 74% in experiment [1]; 80% in experiment [2]; 16% in experiment [3]; 35% in experiment [4]; 34% in [5]; 95% in the experiment filed under Homo sapiens. In addition, the inhibition in experiment [6] came out at 23%; in [7], 16%; in experiment [8] it was 70%; in experiment [9], 17%; in [10], 10%; in experiment [11], 31%. The inhibition in [12] was determined as 30%; in experiment [13], 26%; in experiment [14], 83%; in experiment [15], 30%.

Take `c1nc(N2CCCC3(CCCNC3)C2)c2nc[nH]c2n1` (stereo not drawn): the inhibition in [1] was found to be 34%; in [2], 71%; in experiment [3], 4%; in experiment [4], 7%; in experiment [5] it was 26%; in the experiment filed under Homo sapiens, 89%. The inhibition in experiment [6] was determined as 5%; in experiment [7], 5%; in experiment [8] it was 37%; in experiment [9], 15%; in experiment [10] it was 11%; in experiment [11], 7%. The inhibition in experiment [12] amounted to 19%; in experiment [13], 2%; in experiment [14], 77%; in [15], 15%.

With `c1nc(N2CCC3(CCNC3)CC2)c2nc[nH]c2n1`, the inhibition in experiment [1] was 59%; in experiment [2], 94%; in [3], 6%; in experiment [4], 80%; in [5], 64%; in the experiment listed under Homo sapiens, 99%. For the same molecule, the inhibition in experiment [6] worked out at 80%; in [7] it was 3%; in [8] it was 84%; in [9] it was 39%; in [10] it was 66%; in experiment [11] it was 86%. In addition, the inhibition in experiment [12] was 39%; in experiment [13], 65%; in experiment [14], 94%; in experiment [15], 38%.

For the molecule `OCC1CCC2(CCN(c3ncnc4[nH]cnc34)CC2)NC1` (racemic), the inhibition in experiment [1] was 84%; in [2], 88%; in experiment [3], 17%; in [4], 45%; in [5], 56%; in the experiment filed under Homo sapiens, 98%. The inhibition in experiment [6] is 15%; in experiment [7] it was 14%; in experiment [8], 27%; in [9] it was 21%; in [10], 22%; in experiment [11], 15%. Further, the inhibition in experiment [12] is 31%; in experiment [13], 16%; in experiment [14], 80%; in experiment [15] it was 32%.
